Wnt act = activators of Wnt/beta-catenin signaling. Wnt/beta-catenin reporter cell assay, activator, plate reader. activation, % at 9.35 µM. 1.2% of 300,000 active. AID 743398; in the data active = activation above about 30%, passing the limit was not always enough; inconclusive = no clear call, values can overlap the other calls;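 note: 0% = neutral control wells and 100% = positive control wells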
ERAP1 HTS inh = ERAP1 (human) enzyme inhibition; recombinant ERAP1, Leu-AMC fluorescence, 60 min; inhibition, % at 10.7 µM; 0.15% of 340,000 active;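 active = mean replicate inhibition of at least 30%, or all replicates individually reaching that 30% level; inactive = mean below 30% and not every replicate reaching it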;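 note: 0% = neutral control wells and 100% = L-leucinethiol positive control wells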
Target sequence (Q9NZ08 whole entry, looked up): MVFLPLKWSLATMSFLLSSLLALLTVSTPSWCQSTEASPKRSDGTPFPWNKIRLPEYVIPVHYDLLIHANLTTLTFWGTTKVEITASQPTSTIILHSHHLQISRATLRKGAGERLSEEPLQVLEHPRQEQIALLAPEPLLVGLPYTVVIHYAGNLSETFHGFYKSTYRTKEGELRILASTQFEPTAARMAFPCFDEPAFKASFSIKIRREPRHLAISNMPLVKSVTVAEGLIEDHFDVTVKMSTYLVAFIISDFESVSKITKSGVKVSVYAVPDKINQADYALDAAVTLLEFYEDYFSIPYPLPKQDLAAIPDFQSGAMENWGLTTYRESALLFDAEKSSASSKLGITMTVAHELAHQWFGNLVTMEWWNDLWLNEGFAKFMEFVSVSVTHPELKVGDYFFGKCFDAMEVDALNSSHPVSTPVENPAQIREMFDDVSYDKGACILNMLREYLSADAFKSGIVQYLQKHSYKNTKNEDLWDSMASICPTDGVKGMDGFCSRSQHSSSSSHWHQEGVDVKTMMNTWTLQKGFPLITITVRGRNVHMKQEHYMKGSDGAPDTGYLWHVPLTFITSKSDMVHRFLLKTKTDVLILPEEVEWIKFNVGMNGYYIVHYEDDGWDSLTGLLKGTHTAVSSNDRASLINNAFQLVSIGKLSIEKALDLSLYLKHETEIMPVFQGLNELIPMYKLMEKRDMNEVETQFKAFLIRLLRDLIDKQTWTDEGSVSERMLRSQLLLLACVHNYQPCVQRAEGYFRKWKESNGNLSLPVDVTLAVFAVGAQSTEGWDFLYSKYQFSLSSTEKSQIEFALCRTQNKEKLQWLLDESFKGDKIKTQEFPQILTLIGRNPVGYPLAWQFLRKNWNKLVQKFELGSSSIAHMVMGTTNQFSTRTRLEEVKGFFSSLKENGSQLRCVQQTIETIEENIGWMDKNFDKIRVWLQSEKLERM
Cneo AK release = causes C. neoformans cell lysis. adenylate kinase release luminescence, 4 h; normalised: neutral wells 0, clomiphene wells 100. lysis activity, % at 15 µM. 0.2% of 360,000 active. AID 651654;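 active = mean lysis activity across replicates of at least 80%, whatever share of replicates individually reach that level; inactive = mean lysis activity below 80%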
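Material – Cryptococcus neoformans yeast cells · Quantity – 5 × 10^6 yeast cells/mL · Buffer or medium – YPD medium · Compound – single dose · Timing – 4 h static compound exposure, 37 °C, read 1 h post-reagent · Signal – adenylate kinase release luminescence · Read-out basis – lysis from increased AK signal · Benchmarks – Clomiphene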
HIV Env fusion = inhibitors of HIV Env-mediated cell fusion | HeLa-JRFL Env/CEM21 cell fusion, luciferase | AID 651610 | inhibition, % at 12.3 µM | 1.1% of 360,000 active;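 active = mean replicate inhibition score of at least 50 and every replicate individually at or above 50; inconclusive = only one of the two criteria met; inactive = mean below 50 and not all replicates reaching 50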;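 note: 0% = plate neutral controls and 100% = maraviroc near 300 nM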
esBAF inh = SWI/SNF esBAF complex inhibition; mouse ES cells, Bmi1-luciferase knock-in reporter, 24 h; 100% = twice the neutral-well signal; reporter increase, % at 12.5 µM; 2% of 350,000 active; in the data active = activation above about 40%; inconclusive = no clear call, values can overlap the other calls;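 note: 0% = median of the plate's neutral control wells and 100% = double that signal; a rise in the Bmi1 reporter signal indicates esBAF inhibition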
MITF TRPM1 HTS = activators of MITF-driven TRPM1 promoter activity in SK-MEL-5 cells; SK-MEL-5 TRPM1-promoter luciferase, 24 h; % of positive control, neutral wells = 0; activation, % at 12.5 µM; 0.75% of 300,000 active; AID 588334;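 active = mean activation of at least 80% with every replicate also reaching 80%; inconclusive = mean reaches 80% but some replicate falls short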;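 note: 0% = neutral control wells and 100% = parthenolide positive control wells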
* = called active by the depositor; i = inactive; ? = inconclusive; . = not tested or not shown; [ ] = dose if it differs, or a comment. Most compounds without a hit are left out; they make up all but 3.5% or so of the library.

SMILES	Wnt act	ERAP1 HTS inh	Cneo AK release	HIV Env fusion	esBAF inh	MITF TRPM1 HTS
CO[C@@H]1CN(C)C(=O)c2cc(NS(=O)(=O)c3cn(C)cn3)ccc2OC[C@@H](C)N(Cc2ccc(C(F)(F)F)cc2)C[C@H]1C	.	-1	49	88*[16.7 µM]	1	.
Nc1ccc(Cc2nc3c(ccc4ccccc43)[nH]2)cc1	13	-1	1	.	87*	43
O=C(Nc1ccccc1)N[C@H]1CC[C@H](CCNC(=O)c2ccccc2F)O[C@@H]1CO	.	1	0	-2[16.7 µM]	1	.
CC(C)NC(=O)Nc1ccc2c(c1)C(=O)N([C@@H](C)CO)C[C@H](C)[C@H](CN(C)C(=O)Nc1ccc(F)cc1)O2	.	0	1	70*[16.7 µM]	-5	.
CN(C)S(=O)(=O)c1ccc(Cl)c(NC(=O)CSc2nc3c(cc2C#N)C(=O)CC(C)(C)C3)c1	-2	2	4	7	.	-2
CC1=C(C(=O)Nc2ccc(CC(=O)NCc3ccccc3C)cc2)SCCO1	10	1	5	-15	49*	59
N#Cc1ccc(-c2cccnc2)nc1SCC(=O)c1ccccc1	3	1	-9	-35	63*	.
Nc1ncnc2c1ncn2[C@@H]1O[C@H](CO)[C@@H](O)[C@H]1O	1	0	0	32	6	11
C=CCn1cc(/C=N/Nc2nc3ccccc3[nH]2)c2ccccc21	53*	-4	.	-26	.	54
N/C(=N\OC(=O)c1ccco1)c1ccc(Cl)cc1	65*	6	-1	-35	?	56
O=C1CSC(c2cccnc2)N1Cc1ccc(Cl)cc1 (stereo unspecified)	35*	.	-1	9	0	10
C[C@H]1CN([C@@H](C)CO)C(=O)Cc2cc(NC(=O)CCN3CCOCC3)ccc2O[C@H]1CN(C)C(=O)NC1CCCCC1	.	5	52	3[16.7 µM]	0	.
CCCN1C[C@H](C)[C@@H](OC)CN(C)C(=O)c2cc(NC(=O)c3cccc(F)c3)ccc2OC[C@@H]1C	.	-2	117*	.	10	.
COc1ccc(C(=O)NCCc2ccc(Cl)cc2)cc1S(=O)(=O)N1CCCCC1C (stereo unspecified)	-2	2	-2	89*	-3	-11
CCCCC(=O)Nc1ccccc1C(=O)OCC(=O)c1ccc2c(c1)OCCO2	23	.	.	.	.	26
CNc1cncc(-c2ccc(O)cc2)n1	18	-20	1	-21	13	.
O=C1c2ccncc2C(=O)N1CNc1ccc(Cl)cc1	60*	-5	.	12	.	0
O=C(N/N=C/C(Cl)=C/c1ccccc1)c1ccccc1F	25	-1	-3	-29	48*	67
CO[C@@H]1CN(C)C(=O)c2cc(NC(=O)C3CCCC3)ccc2OC[C@@H](C)N(Cc2nccs2)C[C@H]1C	.	0	-3	.	2	.
COc1ccc(/C=C/C(=O)NC2CCCCCCC2)cc1S(=O)(=O)N1CCOCC1	6	-4	-1	-14	51*	30
O=C(C[C@@H]1C[C@H]2c3cc(NC(=O)Nc4ccccc4)ccc3O[C@H]2[C@H](CO)O1)NCc1cccnc1	.	.	1	63*[16.7 µM]	-6	.
Cc1c2c(n3c(nc4ccccc43)c1C#N)N(CCN(C)C)CC2	-1	31*	.	10	.	-6
Cc1ccc(-c2nc3ccccc3s2)cc1NC(=S)NC(=O)/C=C/c1ccco1	.	.	-9	.	65*	-21
O=C(NCc1ccccc1)c1cc(=O)c2ccccc2o1	.	5	.	12	.	-3
Nn1c(SCCOc2ccc(Cl)cc2)nnc1-c1cccnc1	-2	47*	.	1	.	-5
SMILES	Wnt act	ERAP1 HTS inh	Cneo AK release	HIV Env fusion	esBAF inh	MITF TRPM1 HTS
CCCC#Cc1ccc2c(c1)O[C@@H](CN(C)C(=O)NC(C)C)[C@H](C)CN([C@H](C)CO)S2(=O)=O	.	-1	3	-13[16.7 µM]	1	.
CCCCN(CC)c1nc(-c2ccncc2)nc2ccccc12	.	.	11	64*	2	5
Cc1ccc(NC(=O)c2ccc(-c3nn(C)c(=O)c4ccccc34)cc2)cc1	.	-3	-1	75*	-9	.
O=C(/C=C/c1ccco1)Nc1cccnc1	53*	0	.	-9	.	42
Cn1c(SCc2nc3ccccc3s2)nnc1-c1cccs1	.	.	-10	.	?	21
CC(C)NC(=O)[C@@]1(Cc2ccccc2I)c2ccccc2C(=O)N(Cc2ccccc2C(F)(F)F)[C@H]1c1ccc(CO)cc1	.	-1	-2	0[16.7 µM]	.	.
O=C(CCN1CCCCC1)NCC[C@@H]1CC[C@H](NC(=O)C2CCCC2)[C@H](CO)O1	.	8	-3	18[16.7 µM]	-2	.
CN(C)c1ccc2c(c1)[C@@H]1C[C@H](CC(=O)NCC3CC3)O[C@H](CO)[C@@H]1O2	.	-2	10	1[16.7 µM]	-7	.

Assay outcomes as filed in PubChem BioAssay.
